Source: ChEMBL document CHEMBL1773021, “Virtual screening identification of novel severe acute respiratory syndrome 3C-like protease inhibitors and in vitro confirmation” (Bioorg Med Chem Lett, 2011)
Active and inactive are the calls of the source. The calls are words filed in the database; no cut-off is given here.

How the values were obtained:
[1] = biological target: T1, Replicase polyprotein 1ab (Severe acute respiratory syndrome-related coronavirus, UniProt P0C6X7); assay: Inhibition of SARS coronavirus recombinant 3C-like protease expressed in Escherichia coli BL21(DE3) after 30 mins by FRET based assay
[2] = biological target: Replicase polyprotein 1ab (Severe acute respiratory syndrome-related coronavirus) (UniProt P0C6X7); assay: Inhibition of SARS coronavirus recombinant 3C-like protease expressed in Escherichia coli BL21(DE3) at 100 uM after 18 mins by FRET based assay
[3] = biological target: Replicase polyprotein 1ab (Severe acute respiratory syndrome-related coronavirus) (UniProt P0C6X7); assay: Competitive inhibition of SARS coronavirus recombinant 3C-like protease expressed in Escherichia coli BL21(DE3) by Dixon plot analysis
Procedure, shortened: (§1)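 Inhibitor at 0, 20, 30, 40, 50 and 60 μM; substrate at 5, 7.5 and 10 μM. Mode assigned from Lineweaver–Burk and Dixon plots. Km and Ki come from linear regression, with Ki taken from the common x-axis intercept on the Dixon plot.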

[4] = biological target: T1, Replicase polyprotein 1ab; assay: Inhibition of SARS coronavirus recombinant 3C-like protease expressed in Escherichia coli BL21(DE3) by Lineweaver-Burk plot analysis; procedure, shortened: as §1

| SMILES | IC50 [1] [µM] | inhibition [2] [%] | inhibition [3] | Ki [4] [µM] |
| --- | --- | --- | --- | --- |
| COc1cc(C2C(C(=O)c3ccc(OCC(C)C)cc3C)=C(O)C(=O)N2CCN(C)C)ccc1O (stereo not drawn) | 62.8 | 61.4 | – | – |
| Nc1nc(CSc2nnc(-c3cccc4ccccc34)n2-c2ccccc2)cs1 | 58.3 | 58.2 | – | – |
| O=C(CSc1ncnc2c1sc1nc(N3CCOCC3)c3c(c12)CCCC3)NCc1ccco1 | 90.7 | 53.3 | – | – |
| Cc1nc(C)c(C(=O)C2=C(O)C(=O)N(CCCN3CCOCC3)C2c2cccc([N+](=O)[O-])c2)s1 (stereo not drawn) | 101 | 49.1 | – | – |
| Cc1ccc(C(=O)N/C(=C\c2ccc(-c3cccc([N+](=O)[O-])c3)o2)C(=O)NCCCN(C)C)cc1 | 38.6 | 82.6 | Active | 9.11 |
| Cc1ccc(C(=O)N/C(=C\c2ccc(-c3ccccc3[N+](=O)[O-])o2)C(=O)NCCCN(C)C)cc1 | 41.4 | 81.4 | Active | 9.93 |
| COc1cc(/C=N/NC(=O)/C(=C\c2ccccc2)NC(=O)c2ccccc2)cc(OC)c1O | 77.1 | 56.1 | – | – |
